This note sets out measurements from ChEMBL document CHEMBL1154279, “Cytotoxic compounds from the stems of Cinnamomum tenuifolium” (J Nat Prod, 2009).

The structures appear in SMILES notation. pIC50: −log10 of the molar value.

One experiment has as its system DU-145. As to the kind of experiment: Cytotoxicity against human DU145 cells after 72 hrs by XTT assay. The settings on record: DU-145, 24 h, in the assay text read “after 24 hrs” for “after 72 hrs”. The format is functional, cell-based.
Another experiment deals with LNCaP. Description: Cytotoxicity against human LNCAP cells after 72 hrs by XTT assay. In kind it is functional, cell-based. The settings on record: 24 h, in the assay text read “after 24 hrs” for “after 72 hrs”. In outline: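 Prostate cancer cells in RPMI-1640 with 10% FBS, 37 °C, 5% CO2, grown to 70–80% confluence and treated at 0.1–100 µM for 24, 48 and 72 h. XTT labeling for 4 h at 37 °C, absorbance 450 nm (reference 650 nm) against control wells. IC50 derived from the mean of eight wells; taxol and cisplatin served as positive controls.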

Take `CC(C)C1=CC(=O)[C@]2(C)O[C@@]1(O)[C@@H]1[C@H](C)CC[C@@H]12` [ALPINENONE]: the pIC50 with DU-145 is 3.57; in the experiment with LNCaP, 4.17.

For the molecule `C=C1OC(=O)/C(=C/CCCCCCCCCCCCCCCCCCCCCCCCCC)[C@@H]1O` [ISOTENUIFOLIDE], the negative logarithm of the IC50 (pIC50) is 4.08 in the experiment with DU-145 and 4.37 in the experiment with LNCaP.

For `C=C1OC(=O)/C(=C\CCCCCCCCCCCCC)[C@@H]1O` [OBTUSILACTONE A], the negative-log IC50 (pIC50) with DU-145 is 4.16; in the experiment on LNCaP, 4.44.

In the case of `CC(=O)O[C@H]1C(=O)[C@@]2(C)[C@H]([C@H](OC(=O)c3ccccc3)[C@]3(O)C[C@H](OC(=O)[C@H](O)[C@@H](NC(=O)c4ccccc4)c4ccccc4)C(C)=C1C3(C)C)[C@]1(OC(C)=O)CO[C@@H]1C[C@@H]2O` [PACLITAXEL], the pIC50 in the experiment on LNCaP is 5.20.
